High-throughput results as filed in PubChem.
The full list was thinned out, with hits kept by preference.
HCT116 bCat-KO = beta-catenin-lacking colon tumor cell growth suppression. AID 818. viability, % at 10 µM. 140,000 tested, 1.5% active. HCT116 beta-catenin knockout viability, CellTiter-Glo, 60 h; stronger effect = lower value;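 active = viability at or under a set limit, the compound median less 4 SD, cut at about 6% in these data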;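 note: 0% = Hyamine 1622 control at 20 µM and 100% = untreated cell control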
Lung fibro prol = blocks proliferation of human lung fibroblasts. 85,000 tested, 1.1% active. viability, % at 10 µM. LL 47 human lung fibroblast viability, ATP luminescence; stronger effect = lower value. AID 719;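 active = viability at or below 50% in the single dose screen; inactive = viability above 50%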;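 note: compound exposure lasted 72 h before the ATP readout; 100% = median luminescence of untreated cell-only wells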
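Benchmarks: Cell-only wells, no compound | Test system: LL 47 human lung fibroblasts, passage 12 or lower | Input: 1,150 cells/well | Measured by: CellTiter-Glo luminescence measuring cellular ATP | Medium: IMEM, 15% FBS supplement | Schedule: Overnight attachment after seeding, then 72 h compound exposure at 37 °C | Doses: Compound addition at 0.1% DMSO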
HUVEC prolif 384 = inhibitors of human endothelial cell proliferation | HUVEC proliferation, CellTiter-Glo luminescence, 72 h; stronger effect = lower value | viability, % at 10 µM (by protocol) | 86,000 tested, 1.1% active | AID 648;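 active = viability at or below 30%; inactive = viability above 30%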;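 note: 100% = median luminescence of DMSO-only cell control wells on each plate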
PTEN del growth = PTEN-deleted cell growth suppression | 140,000 tested, 1.2% active | HCT116 PTEN-null viability, CellTiter-Glo, 60 h; stronger effect = lower value | viability, % at 10 µM | AID 827;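 active = viability at or below a set limit, 4 SD under the median of all tested compounds, cut at about 3.7% in these data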;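 note: PTEN knockout HCT116 line with beta catenin targeted HCT116 as companion control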
H69AR inhibit = blocks growth of human H69AR lung tumor cells. H69AR lung tumor viability, ATP luminescence, 72 h; stronger effect = lower value. viability, % at 10 µM. 85,000 tested, 6% active. AID 598;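 active = viability at or below 40%; inactive = viability above 40%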;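 note: multidrug resistant small cell line overexpressing MRP-1 efflux transporter; 100% = mean luminescence of untreated control wells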
* hit, by the source's call.

`N#CC(C#N)=c1ccc2c(c1)N1C3=C(CCCC3)CC3CCCCC31N=2` (centres undefined) gave HCT116 bCat-KO 30, Lung fibro prol 62, HUVEC prolif 384 68, PTEN del growth 41 and H69AR inhibit 18*.
`Cc1cccc2[nH]c(-c3ccc(NC(=O)c4ccco4)cc3)nc12` gave HCT116 bCat-KO 88, Lung fibro prol 109, HUVEC prolif 384 94, PTEN del growth 92 and H69AR inhibit 35*.
`Cc1cc([N+](=O)[O-])ccc1N(C)C` gave HCT116 bCat-KO 85 and PTEN del growth 93.
`CC1Cc2ccccc2N1Cc1nc2cc(C(F)(F)F)ccc2c(=O)[nH]1` (centres undefined) gave HCT116 bCat-KO 66, Lung fibro prol 79, HUVEC prolif 384 76, PTEN del growth 53 and H69AR inhibit 37*.
For O=S(=O)(/N=C(/Sc1ccccc1)c1ccccc1)c1ccccc1 the results were HCT116 bCat-KO 94, Lung fibro prol 50, HUVEC prolif 384 66, PTEN del growth 90 and H69AR inhibit 26*.
Screening O=C(CSc1nnc(-c2cccnc2)n1-c1ccccc1)Nc1ccccn1 returned HCT116 bCat-KO 94, Lung fibro prol 106, HUVEC prolif 384 90, PTEN del growth 84 and H69AR inhibit 94.
O=C(Nc1nc2ccccc2n1CCOc1ccc(Cl)cc1)c1ccco1 was read as HCT116 bCat-KO 5.4*, Lung fibro prol 59, HUVEC prolif 384 56, PTEN del growth 6 and H69AR inhibit 53.
CSc1nccc(Oc2ccc(C#N)cc2)n1 was read as HCT116 bCat-KO 92 and PTEN del growth 99.
Cn1nc(-c2ccc(Cl)cc2)c2cc(C(=O)NCCCN3CCOCC3)sc21 was read as HCT116 bCat-KO 15, Lung fibro prol 39*, HUVEC prolif 384 2.9*, PTEN del growth 27 and H69AR inhibit 43.
COc1cccc(-c2nc(CS(=O)(=O)CC(=O)NCCC(C)C)c(C)o2)c1 was read as HCT116 bCat-KO 92 and PTEN del growth 93.
`CN1/C(=C/C(=O)c2cccs2)Sc2ccccc21` gave HCT116 bCat-KO 65, Lung fibro prol 90, HUVEC prolif 384 74, PTEN del growth 64 and H69AR inhibit 47.
CCOC(=O)c1[nH]c(C)c(C(=O)c2ccc(C)cc2)c1C was read as HCT116 bCat-KO 14, Lung fibro prol 46*, HUVEC prolif 384 41 and H69AR inhibit 29*.
COC1=C(c2ccccc2)C(=O)c2ccccc2C1=O was read as HCT116 bCat-KO 1.9* and PTEN del growth 2.0*.
CCc1cccc(C)c1NC(=S)N(Cc1cccnc1)Cc1ccco1 was read as HCT116 bCat-KO 81 and PTEN del growth 76.
For O=S(=O)(CC(CN1CCCC1)N1CCCC1)c1ccc2ccccc2c1 (centres undefined) the results were HCT116 bCat-KO 1.9*, Lung fibro prol 3.5*, HUVEC prolif 384 18*, PTEN del growth 2.1* and H69AR inhibit 1.9*.
For O=C(NS(=O)(=O)Oc1ccc(Cl)cc1)OC[C@@H]1CCCN2CCCC[C@H]12 the results were HCT116 bCat-KO 95 and PTEN del growth 101.
CCC(=O)Nc1sc2c(c1C#N)CC(C)(CC)OC2 (centres undefined) was read as HCT116 bCat-KO 82, Lung fibro prol 102, HUVEC prolif 384 107, PTEN del growth 72 and H69AR inhibit 106.
COc1ccccc1-c1nnc(NC(=O)c2ccccc2F)o1 was read as HCT116 bCat-KO 69, Lung fibro prol 88, HUVEC prolif 384 96, PTEN del growth 84 and H69AR inhibit 1.9*.
For O=C(NCc1cccnc1)/C(=C/c1ccc(-c2cccc(Cl)c2)o1)S(=O)(=O)c1ccccc1 the results were HCT116 bCat-KO 1.8* and PTEN del growth 1.6*.
Cc1ccc(S(=O)(=O)c2c(C)nn(C(C)(C)C)c2OC(=O)C(C)(C)C)cc1 was read as HCT116 bCat-KO 75, Lung fibro prol 96, HUVEC prolif 384 89, PTEN del growth 96 and H69AR inhibit 95.
For CCOC(=O)c1c(NC(=O)CSc2nc(C)cc(C)c2C#N)sc(C(C)=O)c1C the results were HCT116 bCat-KO 104, Lung fibro prol 59, HUVEC prolif 384 38, PTEN del growth 108 and H69AR inhibit 19*.
CC(=O)Oc1cccc(N2C(=O)c3ccc(C(=O)O)cc3C2=O)c1 was read as HCT116 bCat-KO 107, Lung fibro prol 93, HUVEC prolif 384 97, PTEN del growth 109 and H69AR inhibit 2.0*.
`CCN(CC)CC(=O)Nc1ccc(-c2nc3cc(NC(=O)CN(CC)CC)ccc3o2)cc1` gave HCT116 bCat-KO 8, Lung fibro prol 44*, HUVEC prolif 384 106, PTEN del growth 7 and H69AR inhibit 61.
Screening Cc1cccc(C)c1N(CC(O)Cn1c2ccccc2c2ccccc21)S(C)(=O)=O (centres undefined) returned HCT116 bCat-KO 50, Lung fibro prol 86, HUVEC prolif 384 66, PTEN del growth 44 and H69AR inhibit 21*.
`Cc1ccc(C(=O)N/C(=C/c2ccco2)C(=O)NCCc2c[nH]c3ccccc23)cc1` gave HCT116 bCat-KO 88 and PTEN del growth 84.
CCOC(=O)c1cccc(-n2c(-c3ccc(OC)cc3)nc3nc4ccccc4nc32)c1 was read as HCT116 bCat-KO 38 and PTEN del growth 17.
Screening CC(=O)Cc1nsc(NC(=O)c2ccc(-c3ccc(Cl)cc3Cl)o2)n1 returned HCT116 bCat-KO 102, Lung fibro prol 99, HUVEC prolif 384 70, PTEN del growth 108 and H69AR inhibit 43.
COc1ccc([N+](=O)[O-])cc1NC(=O)c1cn(-c2ccc(C)c(C)c2)c(=O)c2ccccc12 was read as HCT116 bCat-KO 51 and PTEN del growth 62.
For O=S(=O)(c1cc(Cl)ccc1Cl)N1CC2CCCN2c2ccc(C(F)(F)F)cc21 (centres undefined) the results were HCT116 bCat-KO 49 and PTEN del growth 54.
CCc1nc(Sc2nc(C)cc(C)n2)c2oc3ccccc3c2n1 was read as HCT116 bCat-KO 72, Lung fibro prol 79, HUVEC prolif 384 102, PTEN del growth 65 and H69AR inhibit 5.3*.
Screening Cc1ccc(-c2nc3cccnc3o2)cc1NC(=O)COc1ccc(Cl)cc1C returned HCT116 bCat-KO 95, Lung fibro prol 63, HUVEC prolif 384 33, PTEN del growth 23 and H69AR inhibit 6.9*.
For CCOC(=O)C1=c2/c(=C/c3ccccc3OC)c(N)c(C#N)n2C(=O)C(c2ccccc2OC)S1 (centres undefined) the results were HCT116 bCat-KO 20, Lung fibro prol 55, HUVEC prolif 384 27* and H69AR inhibit 3.4*.
Screening O=C(Nc1cccc(NC(=O)c2ccc(-c3ccc(Br)cc3)o2)c1)c1ccco1 returned HCT116 bCat-KO 39, Lung fibro prol 70, HUVEC prolif 384 54, PTEN del growth 36 and H69AR inhibit 35*.
COc1ccc(N2C(=O)NC3CC2(C)Oc2ccc(Br)cc23)cc1OC (centres undefined) was read as HCT116 bCat-KO 90, Lung fibro prol 83, HUVEC prolif 384 91, PTEN del growth 88 and H69AR inhibit 38*.
`CC/S(C)=N/S(=O)(=O)c1ccc(C)cc1` (centres undefined) gave HCT116 bCat-KO 90 and PTEN del growth 97.
For Cc1ccc(C)c(NC(=O)c2ccccc2O)c1 the results were HCT116 bCat-KO 82, Lung fibro prol 97, HUVEC prolif 384 81, PTEN del growth 81 and H69AR inhibit 19*.
